How the values were obtained:
[1] = system: Mus musculus; assay: Toxicity in BALB/c nu/nu mouse xenografted with human DMS53 cells assessed as vacuolation at 3 mg/kg, iv administered for 5 days a week measured after 21 days by hematoxylin and eosin staining method; type: organism-based, DMS-53; set-up: dose 3 mg/kg, route intravenous; conditions: in vivo, 504 h
Procedure, shortened: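 Nude mice with DMS-53 xenografts dosed by tail-vein iv injection in 30% propylene glycol/saline, starting at 100 mm3 tumour volume, 5 days/week for 21 days. Spleen, kidney, liver, heart, lungs and brain were stained with H&E, Perls' (Fe loading) and Gomori Trichrome (fibrosis) by standard methods, and an independent veterinary pathologist examined them.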

[2] = system: Mus musculus; assay: Toxicity in BALB/c nu/nu mouse xenografted with human DMS53 cells assessed as change in hemoglobin level at 20 mg/kg, po administered for 3 times a week measured after 20 days; type: organism-based, DMS-53; set-up: dose 20 mg/kg, route oral; conditions: in vivo, 480 h
Procedure, shortened: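 Nude mice bearing DMS-53 xenografts gavaged 3 times/week for 20 days, vehicle 30% propylene glycol/saline, vehicle controls, n = 6-11 mice/condition. Sacrifice on day 20. Organ weights and hematological indices recorded. Spleen, kidney, liver, heart, lungs and brain examined histologically, hearts stained with Gomori Trichrome for fibrosis.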

Structure (SMILES) | Activity [1] | Activity [2]
CCN(C)C(=S)NN=C(c1ccccn1)c1ccccn1.Cl | Non-toxic | 
CN(C(=S)NN=C(c1ccccn1)c1ccccn1)C1CCCCC1.Cl |  | Non-toxic

Source: ChEMBL document CHEMBL2203173 (J Med Chem, 2012)
